The values that follow come from ChEMBL document CHEMBL1129639, “Synthesis and cardiotonic activity of novel pyrimidine derivatives: crystallographic and quantum chemical studies” (J Med Chem, 1996).

Common to all, as to format: functional
For assay [1], the species on record is Cavia porcellus. The experiment in a line: Effect on the contractile force of spontaneously beating atria from Reserpine-treated guinea pigs as percentage variation from the control at concentration of 10E-6 M. In a few lines:
(§1)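 Atria from reserpine-treated guinea pigs (reserpine 2 mg/kg ip, 48 and 24 h before death; only tyramine-unresponsive preparations used). Bath solution at 29 °C, gassed 95% O2/5% CO2, pH 7.5, resting tension […]. After 90 min equilibration, compound added cumulatively, 5 min per concentration. Isometric developed-tension amplitude or beating rate given as % variation from untreated control. Mean ± SEM, 6-10 assays.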

For assay [2], the species on record is Cavia porcellus. The experiment in a line: Effect on the frequency rate of spontaneously beating atria from Reserpine-treated guinea pigs as percentage variation from the control at concentration of 10E-3 M. In short, it runs like this:
as §1

The species entered for assay [3] is Cavia porcellus. The experiment in a line: Effect on the contractile force of spontaneously beating atria from Reserpine treated guinea pigs as percentage variation from the control at concentration of 10E-4 M. In a few lines: as §1
The species entered for assay [4] is Cavia porcellus. The experiment in a line: Compound was evaluated for its effect on the frequency rate of spontaneously beating atria from Reserpine-treated guinea pigs as percentage variation from the control at concentration of 3 x 10E-4 M. In a few lines: as §1
For assay [5], the species on record is Cavia porcellus. The experiment in a line: Effect on the contractile force of spontaneously beating atria from Reserpine-treated guinea pigs as percentage variation from the control at concentration of 10E-5 M. In a few lines: as §1
For assay [6], the species on record is Cavia porcellus. The experiment in a line: Compound was evaluated for its effect on the frequency rate of spontaneously beating atria from Reserpine-treated guinea pigs as percentage variation from the control at concentration of 3 x 10E-6 M. In a few lines: as §1
The species entered for assay [7] is Cavia porcellus. The experiment in a line: Effect on the contractile force of spontaneously beating atria from Reserpine-treated guinea pigs as percentage variation from the control at concentration of 3 x 10E-6 M. In short, it runs like this: as §1
Assay [8] is filed under the species Cavia porcellus. The experiment in a line: Effect on the frequency rate of spontaneously beating atria from Reserpine-treated guinea pigs as percentage variation from the control at concentration of 10E-4 M. In short, it runs like this: as §1
The species entered for assay [9] is Cavia porcellus. The experiment in a line: Compound was evaluated for its effect on the frequency rate of spontaneously beating atria from Reserpine-treated guinea pigs as percentage variation from the control at concentration of 3 x 10E-5 M. In short, it runs like this: as §1
The species entered for assay [10] is Cavia porcellus. The experiment in a line: Effect on the contractile force of spontaneously beating atria from Reserpine-treated guinea pigs as percentage variation from the control at concentration of 3 x 10E-5 M. In short, it runs like this:
as §1

For assay [11], the species on record is Cavia porcellus. The experiment in a line: Effect on the contractile force of spontaneously beating atria from Reserpine-treated guinea pigs as percentage variation from the control at concentration of 10E-3 M. In short, it runs like this:
as §1

The species named for assay [12] is Cavia porcellus. The experiment in a line: Effect on the frequency rate of spontaneously beating atria from Reserpine-treated guinea pigs as percentage variation from the control at concentration of 10E-5 M. In short, it runs like this:
as §1

For assay [13], the species on record is Cavia porcellus. The experiment in a line: Effect on the contractile force of spontaneously beating atria from Reserpine-treated guinea pigs as percentage variation from the control at concentration of 3 x 10E-4 M. In a few lines:
as §1

For assay [14], the species on record is Cavia porcellus. The experiment in a line: Effect on the frequency rate of spontaneously beating atria from Reserpine-treated guinea pigs as percentage variation from the control at concentration of 10E-6 M. In a few lines:
as §1

With `CCc1nc(N(C)C)ncc1C(=O)O`, the Variation in the assay listed under Cavia porcellus [1] is 0%; in the assay filed under Cavia porcellus [2], -7.69%; in the assay listed under Cavia porcellus [3], 6.67%; in the assay filed under Cavia porcellus [4], -4.79%; in the assay filed under Cavia porcellus [5], 4.47%; in the assay filed under Cavia porcellus [6], 0%. For the same compound, the Variation in the assay filed under Cavia porcellus [7] turned out to be 2.44%; in the assay filed under Cavia porcellus [8] it was 1.11%; in the assay listed under Cavia porcellus [9], 0%; in the assay filed under Cavia porcellus [10] it was 6.17%; in the assay listed under Cavia porcellus [11] it was 22.03%; in the assay listed under Cavia porcellus [12], 0%. In addition, the Variation amounted to 14.69% in the assay filed under Cavia porcellus [13] and 0% in the assay filed under Cavia porcellus [14].
With `CCOC(=O)c1cnc(N(C)C)nc1C(F)(F)F`, the Variation in the assay listed under Cavia porcellus [1] is given as 7.15%; in the assay listed under Cavia porcellus [2], -19.35%; in the assay listed under Cavia porcellus [3] it was -30.35%; in the assay filed under Cavia porcellus [4], -6.66%; in the assay listed under Cavia porcellus [5] it was 10.67%; in the assay filed under Cavia porcellus [6] it was 0%. For the same compound, the Variation is recorded as 11.26% in the assay filed under Cavia porcellus [7]; -6.66% in the assay filed under Cavia porcellus [8]; -3.61% in the assay listed under Cavia porcellus [9]; -3.61% in the assay filed under Cavia porcellus [10]; -60.44% in the assay listed under Cavia porcellus [11]; -3.23% in the assay listed under Cavia porcellus [12]. In addition, the figures for the Variation in the assay filed under Cavia porcellus [13] and in the assay listed under Cavia porcellus [14] were -47.85% and 0%, respectively.
As to `CN(C)c1nccc(C(F)(F)F)n1`, the Variation is given as 0% in the assay filed under Cavia porcellus [1]; -100% in the assay listed under Cavia porcellus [2]; -67.95% in the assay listed under Cavia porcellus [3]; -32.26% in the assay listed under Cavia porcellus [4]; -12.62% in the assay listed under Cavia porcellus [5]; 0% in the assay listed under Cavia porcellus [6]. For the same compound, the Variation in the assay listed under Cavia porcellus [7] is given as 2.47%; in the assay listed under Cavia porcellus [8], -22.58%; in the assay listed under Cavia porcellus [9], -3.68%; in the assay filed under Cavia porcellus [10] it was -30.94%; in the assay filed under Cavia porcellus [11] it was -100%; in the assay filed under Cavia porcellus [12], -3.23%. In addition, the figures for the Variation in the assay listed under Cavia porcellus [13] and in the assay filed under Cavia porcellus [14] were -83.03% and 0%, respectively.
For the compound `CN(C)c1nccc(-c2ccccc2)n1`, the Variation in the assay listed under Cavia porcellus [1] is on record as 0%; in the assay listed under Cavia porcellus [2], -100%; in the assay listed under Cavia porcellus [3] it was -12.16%; in the assay listed under Cavia porcellus [4], -13.33%; in the assay listed under Cavia porcellus [5] it was 7.52%; in the assay filed under Cavia porcellus [6], 0%. In addition, the Variation in the assay filed under Cavia porcellus [7] is recorded as 4.67%; in the assay filed under Cavia porcellus [8] it was 0%; in the assay listed under Cavia porcellus [9], 0%; in the assay listed under Cavia porcellus [10], 5.57%; in the assay listed under Cavia porcellus [11], -100%; in the assay listed under Cavia porcellus [12], 0%. Moreover, the values for the Variation in the assay listed under Cavia porcellus [13] and in the assay listed under Cavia porcellus [14] were -23.76% and 0%, respectively.
Turning to `CCCc1nc(N(C)C)ncc1C(=O)O`, the Variation in the assay filed under Cavia porcellus [1] is listed as 5.38%; in the assay listed under Cavia porcellus [2] it was -4.28%; in the assay filed under Cavia porcellus [3], 18.35%; in the assay listed under Cavia porcellus [4], -5.71%; in the assay listed under Cavia porcellus [5], 11.21%; in the assay filed under Cavia porcellus [6] it was 0%. Also, the Variation is 8.66% in the assay filed under Cavia porcellus [7]; -2.85% in the assay listed under Cavia porcellus [8]; -2.85% in the assay listed under Cavia porcellus [9]; 15.72% in the assay filed under Cavia porcellus [10]; 23.61% in the assay filed under Cavia porcellus [11]; -2.85% in the assay filed under Cavia porcellus [12]. For the same compound, the Variation is reported as 19.73% in the assay filed under Cavia porcellus [13] and 0% in the assay listed under Cavia porcellus [14].
In the case of `CN(C)c1ncc(C(=O)O)cn1`, the Variation is 3.76% in the assay listed under Cavia porcellus [1]; 6.25% in the assay listed under Cavia porcellus [2]; 9.39% in the assay filed under Cavia porcellus [3]; 3.44% in the assay filed under Cavia porcellus [4]; 7.54% in the assay filed under Cavia porcellus [5]; 0% in the assay filed under Cavia porcellus [6]. Moreover, the Variation in the assay listed under Cavia porcellus [7] is 6.36%; in the assay listed under Cavia porcellus [8] it was 3.44%; in the assay filed under Cavia porcellus [9], 3.44%; in the assay listed under Cavia porcellus [10], 10.48%; in the assay listed under Cavia porcellus [11], 9.64%; in the assay filed under Cavia porcellus [12], 3.12%. The figures for the Variation in the assay listed under Cavia porcellus [13] and in the assay listed under Cavia porcellus [14] were 8.34% and 0%, respectively.
